Laboratory results from ChEMBL document CHEMBL2062469, “1-(2-Mercaptobenzenesulfonyl)-3-hydroxyguanidines--novel potent antiproliferatives, synthesis and in vitro biological activity” (2012).

How the values were obtained:
Assay type in all cases: functional
CCRF-CEM = assay: Cytostatic activity against human CCRF-CEM cells
Method in brief: (§1)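 NCI-60 human tumor cell line screen run by the US National Cancer Institute under the NIH Developmental Therapeutics Program protocol. A single-dose prescreen at 10 µM came first. Selected compounds then went into the 5-dose assay. Cytostatic activity is reported as GI50 (µM).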

K562 = assay: Cytostatic activity against human K562 cells; method in brief: as §1
MOLT-4 = assay: Cytostatic activity against human MOLT4 cells; method in brief: as §1
[1] = Cytostatic activity against human […] cells; method in brief: as §1
SR = assay: Cytostatic activity against human SR cells
Method in brief: (§2)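 Human tumour cell lines from the NCI-60 panel, tested at the US National Cancer Institute under the NIH Developmental Therapeutics Program protocol. A single-dose prescreen at 10 µM came first. Selected compounds then went to a 5-dose assay, which gave GI50 and TGI values in µM.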

EKVX = assay: Cytostatic activity against human EKVX cells; method in brief: as §1
HOP-62 = assay: Cytostatic activity against human HOP62 cells; method in brief: as §1
HOP-92 = assay: Cytostatic activity against human HOP92 cells; method in brief: as §1
NCI-H226 = assay: Cytostatic activity against human NCI-H226 cells; method in brief: as §1
NCI-H23 = assay: Cytostatic activity against human NCI-H23 cells; method in brief: as §1
NCI-H322M = assay: Cytostatic activity against human NCI-H322M cells; method in brief: as §1
NCI-H460 = assay: Cytostatic activity against human NCI-H460 cells; method in brief: as §1
NCI-H522 = assay: Cytostatic activity against human NCI-H522 cells; method in brief: as §1
COLO 205 = assay: Cytostatic activity against human COLO205 cells; method in brief: as §1
HCC 2998 = assay: Cytostatic activity against human HCC2998 cells; method in brief: as §1
HCT-116 = assay: Cytostatic activity against human HCT116 cells; method in brief: as §1
HCT-15 = assay: Cytostatic activity against human HCT15 cells; method in brief: as §1
HT-29 = assay: Cytostatic activity against human HT-29 cells; method in brief: as §1
KM12 = assay: Cytostatic activity against human KM12 cells; method in brief: as §1
SW-620 = assay: Cytostatic activity against human SW620 cells; method in brief: as §2
SF-268 = assay: Cytostatic activity against human SF268 cells; method in brief: as §1
SF-295 = assay: Cytostatic activity against human SF295 cells; method in brief: as §1
SF-539 = assay: Cytostatic activity against human SF539 cells; method in brief: as §1
SNB-19 = assay: Cytostatic activity against human SNB19 cells; method in brief: as §1
SNB-75 = assay: Cytostatic activity against human SNB75 cells; method in brief: as §2
U-251 = assay: Cytostatic activity against human U251 cells; method in brief: as §2
LOX IMVI = assay: Cytostatic activity against human LOXIMVI cells; method in brief: as §1
Malme-3M = assay: Cytostatic activity against human MALME-3M cells; method in brief: as §1
M14 = assay: Cytostatic activity against human M14 cells; method in brief: as §1
MDA-MB-435 = assay: Cytostatic activity against human MDA-MB-435 cells; method in brief: as §1
SK-MEL-2 = assay: Cytostatic activity against human SK-MEL-2 cells; method in brief: as §1
SK-MEL-28 = assay: Cytostatic activity against human SK-MEL-28 cells; method in brief: as §1
SK-MEL-5 = assay: Cytostatic activity against human SK-MEL-5 cells; method in brief: as §1
UACC-257 = assay: Cytostatic activity against human UACC257 cells; method in brief: as §2
UACC-62 = assay: Cytostatic activity against human UACC62 cells; method in brief: as §2
IGROV-1 = assay: Cytostatic activity against human IGROV1 cells; method in brief: as §1
OVCAR-3 = assay: Cytostatic activity against human OVCAR3 cells; method in brief: as §1
OVCAR-4 = assay: Cytostatic activity against human OVCAR4 cells; method in brief: as §1
OVCAR-5 = assay: Cytostatic activity against human OVCAR5 cells; method in brief: as §1
OVCAR-8 = assay: Cytostatic activity against human OVCAR8 cells; method in brief: as §1
NCI/ADR-RES = assay: Cytostatic activity against human NCI-ADR-RES cells; method in brief: as §1
SK-OV-3 = assay: Cytostatic activity against human SKOV3 cells; method in brief: as §1
786-0 = assay: Cytostatic activity against human 786-0 cells; method in brief: as §1
A498 = assay: Cytostatic activity against human A498 cells; method in brief: as §1
ACHN = assay: Cytostatic activity against human ACHN cells; method in brief: as §1
CAKI-1 = assay: Cytostatic activity against human Caki1 cells; method in brief: as §1
RXF 393 = assay: Cytostatic activity against human RXF393 cells; method in brief: as §1
SN12C = assay: Cytostatic activity against human SN12C cells; method in brief: as §1
UO-31 = assay: Cytostatic activity against human UO31 cells; method in brief: as §2
PC-3 = assay: Cytostatic activity against human PC3 cells; method in brief: as §1
DU-145 = assay: Cytostatic activity against human DU145 cells; method in brief: as §1
MCF7 = assay: Cytostatic activity against human MCF7 cells; method in brief: as §1
MDA-MB-231 = assay: Cytostatic activity against human MDA-MB-231/ATCC cells; method in brief: as §1
Hs-578T = assay: Cytostatic activity against human Hs 578T cells; method in brief: as §1
BT-549 = assay: Cytostatic activity against human BT549 cells; method in brief: as §1
T47D = assay: Cytostatic activity against human T47D cells; method in brief: as §2
MDA-MB-468 = assay: Cytostatic activity against human MDA-MB-468 cells; method in brief: as §1

N=C(NO)NS(=O)(=O)c1cc(-c2nc(-c3ccccc3)no2)c(Cl)cc1SCc1ccccc1
GI50 (CCRF-CEM): 1910 nM
TGI (CCRF-CEM): 5300 nM
GI50 (K562): 1870 nM
TGI (K562): 4740 nM
GI50 (MOLT-4): 1450 nM
TGI (MOLT-4): 3740 nM
GI50 [1]: 2340 nM
TGI [1]: 9030 nM
GI50 (SR): 1430 nM
TGI (SR): 5880 nM
GI50 (EKVX): 1360 nM
TGI (EKVX): 2710 nM
GI50 (HOP-62): 2230 nM
TGI (HOP-62): 5120 nM
GI50 (HOP-92): 1990 nM
TGI (HOP-92): 9010 nM
GI50 (NCI-H226): 2230 nM
TGI (NCI-H226): 4800 nM
GI50 (NCI-H23): 1860 nM
TGI (NCI-H23): 4360 nM
GI50 (NCI-H322M): 3480 nM
TGI (NCI-H322M): 16200 nM
GI50 (NCI-H460): 1940 nM
TGI (NCI-H460): 3950 nM
GI50 (NCI-H522): 1320 nM
TGI (NCI-H522): 2970 nM
GI50 (COLO 205): 1860 nM
TGI (COLO 205): 3390 nM
GI50 (HCC 2998): 2010 nM
TGI (HCC 2998): 4030 nM
GI50 (HCT-116): 1670 nM
TGI (HCT-116): 3320 nM
GI50 (HCT-15): 1790 nM
TGI (HCT-15): 3830 nM
GI50 (HT-29): 1900 nM
TGI (HT-29): 3490 nM
GI50 (KM12): 1770 nM
TGI (KM12): 3550 nM
GI50 (SW-620): 1680 nM
TGI (SW-620): 3210 nM
GI50 (SF-268): 1740 nM
TGI (SF-268): 3950 nM
GI50 (SF-295): 2050 nM
TGI (SF-295): 5790 nM
GI50 (SF-539): 2720 nM
TGI (SF-539): 6440 nM
GI50 (SNB-19): 3560 nM
TGI (SNB-19): 18700 nM
GI50 (SNB-75): 1220 nM
TGI (SNB-75): 3940 nM
GI50 (U-251): 1360 nM
TGI (U-251): 2840 nM
GI50 (LOX IMVI): 1630 nM
TGI (LOX IMVI): 4090 nM
GI50 (Malme-3M): 1800 nM
TGI (Malme-3M): 7420 nM
GI50 (M14): 2150 nM
TGI (M14): 4390 nM
GI50 (MDA-MB-435): 1510 nM
TGI (MDA-MB-435): 3080 nM
GI50 (SK-MEL-2): 1960 nM
TGI (SK-MEL-2): 4030 nM
GI50 (SK-MEL-28): 1710 nM
TGI (SK-MEL-28): 3460 nM
GI50 (SK-MEL-5): 1480 nM
TGI (SK-MEL-5): 2860 nM
GI50 (UACC-257): 1680 nM
TGI (UACC-257): 3530 nM
GI50 (UACC-62): 1840 nM
TGI (UACC-62): 3830 nM
GI50 (IGROV-1): 2380 nM
TGI (IGROV-1): 7530 nM
GI50 (OVCAR-3): 1690 nM
TGI (OVCAR-3): 3120 nM
GI50 (OVCAR-4): 1600 nM
TGI (OVCAR-4): 4060 nM
GI50 (OVCAR-5): 2070 nM
TGI (OVCAR-5): 5310 nM
GI50 (OVCAR-8): 1720 nM
TGI (OVCAR-8): 3820 nM
GI50 (NCI/ADR-RES): 2060 nM
TGI (NCI/ADR-RES): 5050 nM
GI50 (SK-OV-3): 2200 nM
TGI (SK-OV-3): 4550 nM
GI50 (786-0): 2750 nM
TGI (786-0): 7060 nM
GI50 (A498): 2570 nM
TGI (A498): 7850 nM
GI50 (ACHN): 2020 nM
TGI (ACHN): 3900 nM
GI50 (CAKI-1): 1670 nM
TGI (CAKI-1): 3650 nM
GI50 (RXF 393): 1520 nM
TGI (RXF 393): 2970 nM
GI50 (SN12C): 1530 nM
TGI (SN12C): 3270 nM
GI50 (UO-31): 1400 nM
TGI (UO-31): 7640 nM
GI50 (PC-3): 1790 nM
TGI (PC-3): 3880 nM
GI50 (DU-145): 1710 nM
TGI (DU-145): 3170 nM
GI50 (MCF7): 1450 nM
TGI (MCF7): 2970 nM
GI50 (MDA-MB-231): 2030 nM
TGI (MDA-MB-231): 5240 nM
GI50 (Hs-578T): 2550 nM
TGI (Hs-578T): 6360 nM
GI50 (BT-549): 2450 nM
TGI (BT-549): 5230 nM
GI50 (T47D): 1700 nM
TGI (T47D): 3480 nM
GI50 (MDA-MB-468): 1560 nM
TGI (MDA-MB-468): 3040 nM
